This note sets out measurements from ChEMBL document CHEMBL1125311, “Inhibition of human leukocyte elastase. 4. Selection of a substituted cephalosporin (L-658,758) as a topical aerosol” (J Med Chem, 1992).

Data set [1] concerns Cricetinae gen. sp. Description: Compound was evaluated in vivo for inhibition of HLE-induced hemorrhage in hamster lung at 10 ug 30 min after administration prior to HLE. The data set is classed as functional, Cricetulus griseus. In a few lines:
(§1)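 Hamster, intratracheal dosing of compound (per animal) 30 min before IT instillation of 50 μg HLE (50 units in Experimental); hemorrhage read 3 h later: lungs lavaged with saline, hemoglobin in lavage measured at 414 nm. Percent inhibition from drug-treated vs vehicle-treated hemorrhage; three animals per dose and time. Titration at 100, 30, 10, 3 μg/animal gives ED50.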

Data set [2] relates to Cricetinae gen. sp. Nature of the data set: Inhibitory activity against Human Leukocyte Elastase by Lung Hemorrhage assay (at 200 ug/animal). It counts as functional, Cricetulus griseus. Put shortly:
(§2)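 Hamster duration protocol: 200 μg/animal given intratracheally 60, 120, 180 or 240 min before IT HLE instillation; hemorrhage scored after 3 h as hemoglobin (414 nm) in saline lung lavage, relative to vehicle-treated animals; three animals per point. T50 taken as time at which 50% inhibition is still obtained.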

For data set [3], the system named is Cricetinae gen. sp. Nature of the data set: Inhibitory activity against Human Leukocyte Elastase by Lung Hemorrhage assay (Effective dose at 15 microg). The data set is classed as functional, Cricetulus griseus.
Data set [4] relates to Cricetinae gen. sp. Description: Inhibitory activity against Human Leukocyte Elastase by Lung Hemorrhage assay ( at 30 min). The data set is classed as functional, Cricetulus griseus. In a few lines: as §1
Data set [5] can be described thus: Half-life value of the compound. It counts as ADME. Put shortly:
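Chemical stability: compound dissolved at 1 mg/mL in 0.5 M MOPS, pH 8.0, held at 25 °C in capped vial; aliquots quenched in 2% aqueous TFA and analysed by reverse-phase HPLC over one to two half-lives. Peak areas fit to first-order decay F(t)=A/2^(t/t1/2) to give t1/2.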

The test system of data set [6] is Cricetinae gen. sp. Nature of the data set: Compound was evaluated in vivo for inhibition of HLE-induced hemorrhage in hamster lung at 200 microg 3h after administration prior to HLE. The data set is classed as functional, Cricetulus griseus. In a few lines: as §2
For data set [7], the system named is Cricetinae gen. sp. Nature of the data set: Compound was evaluated in vivo for inhibition of HLE-induced hemorrhage in hamster lung at 200 microg 4 hr after administration prior to HLE. The data set is classed as functional, Cricetulus griseus. Put shortly: as §2
For data set [8], the system named is Cricetinae gen. sp. Description: Inhibitory activity against Human Leukocyte Elastase by Lung Hemorrhage assay. It counts as functional, Cricetulus griseus.
For data set [9], the system named is Cricetinae gen. sp. Nature of the data set: Compound was evaluated in vivo for inhibition of HLE-induced hemorrhage in hamster lung at 200 microg 2 hr after administration prior to HLE. It counts as functional, Cricetulus griseus. Put shortly:
as §2

For data set [10], the system named is Cricetinae gen. sp. Description: Compound was evaluated in vivo for inhibition of HLE-induced hemorrhage in hamster lung at 100 microg 30 min after administration prior to HLE. The data set is classed as functional, Cricetulus griseus. In a few lines: as §1
The test system of data set [11] is Cricetinae gen. sp. Nature of the data set: Compound was evaluated in vivo for inhibition of HLE-induced hemorrhage in hamster lung at 200 microg 1 hr after administration prior to HLE. The data set is classed as functional, Cricetulus griseus. In a few lines:
as §2

The species entered for a further data set is Rattus norvegicus. Nature of the data set: Inhibitory activity against Human Leukocyte Elastase by Lung Hemorrhage assay (at 250 ug/animal).
Data set [12] deals with T1, Neutrophil elastase (Homo sapiens) (UniProt P08246).
T1 sequence (whole entry): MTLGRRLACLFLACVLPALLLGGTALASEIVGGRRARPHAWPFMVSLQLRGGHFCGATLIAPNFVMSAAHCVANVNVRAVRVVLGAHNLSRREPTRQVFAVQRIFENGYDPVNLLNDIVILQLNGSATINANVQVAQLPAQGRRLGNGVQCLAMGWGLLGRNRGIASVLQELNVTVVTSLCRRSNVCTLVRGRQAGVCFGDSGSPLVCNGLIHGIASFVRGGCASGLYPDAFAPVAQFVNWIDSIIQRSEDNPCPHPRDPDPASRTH

Data set [13] concerns Cricetinae gen. sp. Description: Compound was evaluated in vivo for inhibition of HLE-induced hemorrhage in hamster lung at 30 ug 30 min after administration prior to HLE. It counts as functional, Cricetulus griseus. In a few lines: as §1
Data set [14] relates to Cricetinae gen. sp. Description: Compound was evaluated in vivo for inhibition of HLE-induced hemorrhage in hamster lung at 200 microg, 3h after administration prior to HLE. The data set is classed as functional, Cricetulus griseus. In a few lines:
as §2

For data set [15], the system named is Cricetinae gen. sp. Description: Compound was evaluated in vivo for inhibition of HLE-induced hemorrhage in hamster lung at 10 microg, 30 min after administration prior to HLE. It counts as functional, Cricetulus griseus. In a few lines:
as §1

The test system of data set [16] is Cricetinae gen. sp. Description: Compound was evaluated in vivo for inhibition of HLE-induced hemorrhage in hamster lung at 3 microg, 30 min after administration prior to HLE. The data set is classed as functional, Cricetulus griseus. In a few lines: as §1
For data set [17], the system named is Cricetinae gen. sp. Description: Compound was evaluated in vivo for inhibition of HLE-induced hemorrhage in hamster lung at 100 microg, 30 min after administration prior to HLE. The data set is classed as functional, Cricetulus griseus. In a few lines: as §1
The subject of data set [18] is Cricetinae gen. sp. Description: Compound was evaluated in vivo for inhibition of HLE-induced hemorrhage in hamster lung at 30 microg, 30 min after administration prior to HLE.
The test system of data set [19] is Cricetinae gen. sp. Nature of the data set: Compound was evaluated in vivo for inhibition of HLE-induced hemorrhage in hamster lung at 200 microg, 1 hr after administration prior to HLE. It counts as functional, Cricetulus griseus. In a few lines:
as §2

Data set [20] deals with Cricetinae gen. sp. Description: Compound was evaluated in vivo for inhibition of HLE-induced hemorrhage in hamster lung at 200 microg, 2 hr after administration prior to HLE. The data set is classed as functional, Cricetulus griseus. Put shortly: as §2
The test system of data set [21] is Cricetinae gen. sp. Description: Compound was evaluated in vivo for inhibition of HLE-induced hemorrhage in hamster lung at 200 microg, 4 hr after administration prior to HLE. The data set is classed as functional, Cricetulus griseus. Put shortly:
as §2

Data set [22] deals with Cricetinae gen. sp. Nature of the data set: Compound was evaluated in vivo for inhibition of HLE-induced hemorrhage in hamster lung at 100 microg 30 min after administration. It counts as functional, Cricetulus griseus. In a few lines: as §1
For data set [23], the system named is Cricetinae gen. sp. Description: Compound was evaluated in vivo for inhibition of HLE-induced hemorrhage in hamster lung at 100 microg 90 min after administration. It counts as functional, Cricetulus griseus.
Data set [24] has as its system Cricetinae gen. sp. Nature of the data set: Compound was evaluated in vivo for inhibition of HLE-induced hemorrhage in hamster lung at 30 microg 30 min after administration. It counts as functional, Cricetulus griseus. In a few lines:
as §1

Data set [25] deals with Cricetinae gen. sp. Nature of the data set: Compound was evaluated in vivo for inhibition of HLE-induced hemorrhage in hamster lung at 10microg, 30 min after administration prior to HLE. It counts as functional, Cricetulus griseus. In a few lines:
as §1

Data set [26] deals with Cricetinae gen. sp. Nature of the data set: Compound was evaluated in vivo for inhibition of HLE-induced hemorrhage in hamster lung at 30microg, 30 min after administration prior to HLE. It counts as functional, Cricetulus griseus. Put shortly: as §1
Data set [27] concerns Cricetinae gen. sp. Description: Compound was evaluated in vivo for lung hemorrhage inhibitory activity at 200 microg, 1 hr after administration prior to HLE. It counts as functional, Cricetulus griseus. In a few lines:
as §2

In data set [28] the test system is Cricetinae gen. sp. Description: Compound was evaluated in vivo for inhibition of HLE-induced hemorrhage in hamster lung at 10 microg 30 min after administration. The data set is classed as functional, Cricetulus griseus. In a few lines: as §1
In data set [29] the test system is Cricetinae gen. sp. Description: Compound was evaluated in vivo for inhibition of HLE-induced hemorrhage in hamster lung at 200 microg after 180 min of administration. The data set is classed as functional, Cricetulus griseus. In a few lines: as §2
Data set [30] relates to Cricetinae gen. sp. Nature of the data set: Compound was evaluated in vivo for inhibition of HLE-induced hemorrhage in hamster lung at 400 microg, 5 min after administration. It counts as functional, Cricetulus griseus.
Data set [31] relates to Cricetinae gen. sp. Description: Compound was evaluated in vivo for inhibition of HLE-induced hemorrhage in hamster lung at 100 microg 5 min after administration. It counts as functional, Cricetulus griseus.
The test system of data set [32] is Cricetinae gen. sp. Description: Compound was evaluated in vivo for inhibition of HLE-induced hemorrhage in hamster lung at 100 microg, 90 min after administration. It counts as functional, Cricetulus griseus.
Data set [33] concerns Cricetinae gen. sp. Description: Compound was evaluated in vivo for inhibition of HLE-induced hemorrhage in hamster lung at 100 microg, 30 min after administration. It counts as functional, Cricetulus griseus. In a few lines:
as §1

Molecules are shown by their SMILES.

Consider `CO[C@H]1C(=O)N2C(C(=O)N(C)CC(=O)O)=C(CSc3nc(=O)c(=O)[nH]n3C)CS(=O)(=O)[C@H]12`, for which the Inhibition (commonly the relative decrease from the control value, in per cent) is on record as 56% in the data set with Cricetinae gen. sp. [1]; 64% with Cricetinae gen. sp. [6]; 37% in the data set with Cricetinae gen. sp. [7]; 86% with Cricetinae gen. sp. [8]; 90% in the data set with Cricetinae gen. sp. [9]; 98% with Cricetinae gen. sp. [10]. The Inhibition worked out at 94% with Cricetinae gen. sp. [11], 82% in the data set listed under Rattus norvegicus and 94% in the data set with Cricetinae gen. sp. [13]. The same compound returned a T50 with Cricetinae gen. sp. [2] of 180 min. The ED50 came out at 400 µg with Cricetinae gen. sp. [3] and 10 µg with Cricetinae gen. sp. [4]. In addition, the half-life (in general, the time needed for the level to fall by half in the phase considered) in [5] is 22 h. This compound also returned a k obs / 1 in data set [12] of 6200 M⁻¹ s⁻¹.
On to `CO[C@H]1C(=O)N2C(C(=O)N(C)[C@@H](C)C(=O)O)=C(COC(C)=O)CS(=O)(=O)[C@H]12`, for which the Inhibition with Cricetinae gen. sp. [14] is 47%; in the data set with Cricetinae gen. sp. [15] it was 78%; in the data set with Cricetinae gen. sp. [16] it was 50%; in the data set on Cricetinae gen. sp. [17] it was 96%; in the data set on Cricetinae gen. sp. [18], 89%; in the data set on Cricetinae gen. sp. [19], 94%. In addition, the Inhibition in the data set on Cricetinae gen. sp. [20] is listed as 81%; in the data set on Cricetinae gen. sp. [21] it was 21%. This compound showed a k obs / 1 in data set [12] of 500 M⁻¹ s⁻¹.
On to `CO[C@H]1C(=O)N2C(C(=O)OC(C)(C)C)=C(CSc3nc(=O)c(=O)[nH]n3C)CS(=O)(=O)[C@H]12`, for which the Inhibition in the data set with Cricetinae gen. sp. [22] was 90%; in the data set with Cricetinae gen. sp. [23], 18%. Further, the k obs / 1 in data set [12] came to 8600 M⁻¹ s⁻¹.
For `CO[C@H]1C(=O)N2C(C(=O)OC(C)(C)C)=C(CSc3nnnn3CC(=O)O)CS(=O)(=O)[C@H]12`, the Inhibition was determined as 77% with Cricetinae gen. sp. [24] and 89% with Cricetinae gen. sp. [22]. The k obs / 1 in data set [12] turned out to be 3700 M⁻¹ s⁻¹.
In the case of `CO[C@H]1C(=O)N2C(C(=O)N3CC(O)CC3C(=O)O)=C(COC(C)=O)CS(=O)(=O)[C@H]12` (stereo partly drawn), the Inhibition in the data set with Cricetinae gen. sp. [14] was found to be 4%; with Cricetinae gen. sp. [17], 98%; in the data set with Cricetinae gen. sp. [20] it was 81%; in the data set on Cricetinae gen. sp. [25], 78%; in the data set on Cricetinae gen. sp. [21], 17%; in the data set on Cricetinae gen. sp. [26], 95%. In the data set on Cricetinae gen. sp. [27], this compound came in with an Inhibition of 86%. In [12], this compound showed a k obs / 1 of 900 M⁻¹ s⁻¹.
`CO[C@H]1C(=O)N2C(C(=O)N(C)CC(=O)O)=C(COC(C)=O)CS(=O)(=O)[C@H]12`: the Inhibition in the data set with Cricetinae gen. sp. [22] is 90%; with Cricetinae gen. sp. [28], 67%; in the data set with Cricetinae gen. sp. [29], 54%. Further, the half-life in [5] is 13 h. Besides, the k obs / 1 in data set [12] came to 300 M⁻¹ s⁻¹.
On to `CO[C@H]1C(=O)N2C(C(=O)OC(C)(C)C)=C(COC(=O)CCC(=O)O)CS(=O)(=O)[C@H]12`, for which, in the data set on Cricetinae gen. sp. [30], the Inhibition came to 98%.
For the compound `CO[C@H]1C(=O)N2C(C(=O)OCc3ccc(C(=O)O)cc3)=C(COC(C)=O)CS(=O)(=O)[C@H]12`, in data set [5], the half-life was 5 h. In the data set with Cricetinae gen. sp. [31], this compound registered an Inhibition of 98%.
Consider `CO[C@H]1C(=O)N2C(C(=O)OC(C)(C)C)=C(COC(=O)N[C@@H](Cc3ccccc3)C(=O)O)CS(=O)(=O)[C@H]12`, for which the Inhibition in the data set with Cricetinae gen. sp. [32] was 10%; with Cricetinae gen. sp. [33], 87%. For the same compound, the k obs / 1 in data set [12] was 63900 M⁻¹ s⁻¹.
